Tests used:
NCI-H727 [1] = test: Antiproliferative activity against human NCI-H727 cells incubated for 48 hrs by […] dye staining based assay; type: functional, cell-based; conditions: NCI-H727, 48 h
Summary of the method: (§1)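 Cells were grown per ECACC recommendations and seeded in triplicate at 2 × 10³ (HCT-116) or 4 × 10³ (other lines) per well. After 24 h attachment, they were exposed 48 h to increasing concentrations of 0.1 to 25. Cells were then fixed in cold 90% ethanol/5% acetic acid, nuclei were Hoechst-stained, and nuclei were counted by automated imaging.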

[2] = molecular target: Cyclin-dependent kinase 5/CDK5 activator 1 (Homo sapiens, UniProt Q00535); test: Inhibition of human recombinant CDK5/P25 using myelin basic protein substrate; type: protein-complex assay
[3] = Antiproliferative activity against human Skin fibroblasts incubated for 48 hrs by […] dye staining based assay; conditions: Skin fibroblast; summary of the method: as §1
PC-3 [4] = test: Antiproliferative activity against human PC3 cells incubated for 48 hrs by […] dye staining based assay; type: functional, cell-based; conditions: PC-3, 48 h; summary of the method: as §1
MDA-MB-231 = test: Antiproliferative activity against human MDA-MB-231 cells incubated for 48 hrs by […] dye staining based assay; type: functional, cell-based; conditions: MDA-MB-231, 48 h
Summary of the method: (§2)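 After 24 h attachment, they were exposed 48 h to increasing concentrations of 0.1 to 25. Cells were then fixed in cold 90% ethanol/5% acetic acid, nuclei were Hoechst-stained, and nuclei were counted by automated imaging.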

HCT-116 = test: Antiproliferative activity against human HCT116 cells incubated for 48 hrs by […] dye staining based assay; type: functional, cell-based; conditions: HCT-116, 48 h; summary of the method: as §1
[5] = molecular target: Dual specificity tyrosine-phosphorylation-regulated kinase 1A (Rattus norvegicus, UniProt Q63470); test: Inhibition of rat recombinant GST-tagged DYRK1A expressed in Escherichia coli using myelin basic protein substrate
Huh-7 [6] = test: Antiproliferative activity against human HuH7 cells incubated for 48 hrs by […] dye staining based assay; type: functional, cell-based; conditions: Huh-7, 48 h; summary of the method: as §2
[7] = molecular target: PI3-kinase p110-alpha/p85-alpha (Homo sapiens, UniProt P42336); test: Inhibition of PI3K p110alpha/p85alpha by fluorescence based immunoassay; type: protein-complex assay
Summary of the method: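 ADAPTA TR-FRET ADP-detection kinase assay. Detection used 6 nM Eu-anti-ADP antibody, 12 nM Alexa647-ADP tracer and 30 mM EDTA for 30 min. Read-out was excitation 340 nm with 665/615 nm emission ratio, converted to % conversion via an ATP–ADP titration curve.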

Caco-2 [8] = test: Antiproliferative activity against human Caco2 cells incubated for 48 hrs by […] dye staining based assay; type: functional, cell-based; conditions: Caco-2, 48 h; summary of the method: as §2
[9] = molecular target: Phosphatidylinositol 4,5-bisphosphate 3-kinase catalytic subunit gamma isoform (Homo sapiens, UniProt P48736); test: Inhibition of PI3K p110gamma by fluorescence based immunoassay
Huh-7 [10] = test: Antiproliferative activity against human HuH7 cells assessed as cell diminution incubated for 48 hrs by […] dye staining based assay; type: functional; summary of the method: as §1
NCI-H727 [11] = test: Antiproliferative activity against human NCI-H727 cells assessed as cell diminution incubated for 48 hrs by […] dye staining based assay; type: functional; summary of the method: as §1
[12] = Antiproliferative activity against human Skin fibroblasts assessed as cell diminution incubated for 48 hrs by […] dye staining based assay; conditions: skin fibroblast; summary of the method: as §1
PC-3 [13] = test: Antiproliferative activity against human PC3 cells assessed as cell diminution incubated for 48 hrs by […] dye staining based assay; type: functional; summary of the method: as §1
Caco-2 [14] = test: Antiproliferative activity against human Caco2 cells assessed as cell diminution incubated for 48 hrs by […] dye staining based assay; type: functional; summary of the method: as §1

Sequence of Cyclin-dependent kinase 5/CDK5 activator 1 (Q00535 whole entry): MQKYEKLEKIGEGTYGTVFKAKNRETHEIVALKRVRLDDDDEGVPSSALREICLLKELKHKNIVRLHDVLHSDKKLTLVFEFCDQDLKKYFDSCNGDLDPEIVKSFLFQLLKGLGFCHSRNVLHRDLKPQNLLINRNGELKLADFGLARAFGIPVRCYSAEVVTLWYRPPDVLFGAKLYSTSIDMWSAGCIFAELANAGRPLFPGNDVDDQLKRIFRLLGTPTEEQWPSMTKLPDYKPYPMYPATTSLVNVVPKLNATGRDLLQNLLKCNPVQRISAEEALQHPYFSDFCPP
Sequence of Cyclin-dependent kinase 5/CDK5 activator 1 (Q15078 whole entry, further chain): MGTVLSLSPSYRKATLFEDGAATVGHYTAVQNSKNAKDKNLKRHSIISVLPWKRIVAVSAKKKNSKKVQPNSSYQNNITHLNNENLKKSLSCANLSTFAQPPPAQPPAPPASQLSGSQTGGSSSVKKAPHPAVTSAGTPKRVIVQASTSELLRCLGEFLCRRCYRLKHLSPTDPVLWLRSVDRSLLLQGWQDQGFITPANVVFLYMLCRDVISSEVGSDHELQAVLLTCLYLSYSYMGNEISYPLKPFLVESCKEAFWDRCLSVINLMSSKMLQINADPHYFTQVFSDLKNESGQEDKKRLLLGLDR
Sequence of PI3-kinase p110-alpha/p85-alpha (P27986 whole entry): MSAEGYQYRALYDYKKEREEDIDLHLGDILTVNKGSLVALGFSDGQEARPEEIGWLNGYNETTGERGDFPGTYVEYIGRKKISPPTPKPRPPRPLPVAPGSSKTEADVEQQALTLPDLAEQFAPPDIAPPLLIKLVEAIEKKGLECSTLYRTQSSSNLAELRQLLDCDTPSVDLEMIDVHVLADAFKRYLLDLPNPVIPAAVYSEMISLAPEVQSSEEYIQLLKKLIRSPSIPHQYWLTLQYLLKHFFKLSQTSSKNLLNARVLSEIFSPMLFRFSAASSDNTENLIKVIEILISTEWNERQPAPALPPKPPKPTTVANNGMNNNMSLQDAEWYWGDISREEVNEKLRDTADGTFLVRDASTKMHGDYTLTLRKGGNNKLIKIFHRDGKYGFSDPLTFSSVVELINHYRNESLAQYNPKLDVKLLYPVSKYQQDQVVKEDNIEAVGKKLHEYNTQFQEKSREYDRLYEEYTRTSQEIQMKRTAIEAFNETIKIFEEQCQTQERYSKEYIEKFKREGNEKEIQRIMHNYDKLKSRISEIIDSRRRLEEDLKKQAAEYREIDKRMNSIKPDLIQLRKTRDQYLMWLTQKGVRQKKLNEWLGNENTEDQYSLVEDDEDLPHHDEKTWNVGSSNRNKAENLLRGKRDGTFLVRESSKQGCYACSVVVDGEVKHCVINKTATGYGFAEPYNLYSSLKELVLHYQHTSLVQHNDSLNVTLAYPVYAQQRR
Sequence of PI3-kinase p110-alpha/p85-alpha (P42336 whole entry): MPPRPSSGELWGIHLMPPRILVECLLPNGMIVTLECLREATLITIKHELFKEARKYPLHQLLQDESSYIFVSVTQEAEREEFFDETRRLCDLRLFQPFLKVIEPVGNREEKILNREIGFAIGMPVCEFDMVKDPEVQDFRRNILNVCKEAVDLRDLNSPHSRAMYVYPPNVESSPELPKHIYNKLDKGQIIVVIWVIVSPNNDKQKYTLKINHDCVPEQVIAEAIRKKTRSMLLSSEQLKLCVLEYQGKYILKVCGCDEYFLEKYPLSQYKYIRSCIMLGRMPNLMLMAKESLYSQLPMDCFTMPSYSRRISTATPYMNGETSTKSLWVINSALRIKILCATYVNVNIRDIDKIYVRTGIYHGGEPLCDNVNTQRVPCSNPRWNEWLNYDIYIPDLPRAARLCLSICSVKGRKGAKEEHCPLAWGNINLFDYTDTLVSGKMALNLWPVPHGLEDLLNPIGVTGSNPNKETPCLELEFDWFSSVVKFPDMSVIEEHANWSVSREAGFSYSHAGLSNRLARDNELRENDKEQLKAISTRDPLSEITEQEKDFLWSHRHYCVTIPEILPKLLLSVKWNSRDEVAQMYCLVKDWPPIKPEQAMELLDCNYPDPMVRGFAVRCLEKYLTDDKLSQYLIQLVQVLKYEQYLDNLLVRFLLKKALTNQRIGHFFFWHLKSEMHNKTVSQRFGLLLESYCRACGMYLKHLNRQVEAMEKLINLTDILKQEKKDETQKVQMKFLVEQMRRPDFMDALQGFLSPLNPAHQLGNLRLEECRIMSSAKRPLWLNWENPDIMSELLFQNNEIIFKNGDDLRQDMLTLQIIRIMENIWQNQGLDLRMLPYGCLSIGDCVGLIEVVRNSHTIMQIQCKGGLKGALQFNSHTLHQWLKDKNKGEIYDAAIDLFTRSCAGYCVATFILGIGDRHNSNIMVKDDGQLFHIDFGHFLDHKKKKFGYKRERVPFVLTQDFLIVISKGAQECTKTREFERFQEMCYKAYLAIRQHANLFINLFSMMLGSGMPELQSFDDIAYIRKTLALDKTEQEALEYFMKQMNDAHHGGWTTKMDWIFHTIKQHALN
Sequence of Phosphatidylinositol 4,5-bisphosphate 3-kinase catalytic subunit gamma isoform (P48736 whole entry, looked up, canonical isoform): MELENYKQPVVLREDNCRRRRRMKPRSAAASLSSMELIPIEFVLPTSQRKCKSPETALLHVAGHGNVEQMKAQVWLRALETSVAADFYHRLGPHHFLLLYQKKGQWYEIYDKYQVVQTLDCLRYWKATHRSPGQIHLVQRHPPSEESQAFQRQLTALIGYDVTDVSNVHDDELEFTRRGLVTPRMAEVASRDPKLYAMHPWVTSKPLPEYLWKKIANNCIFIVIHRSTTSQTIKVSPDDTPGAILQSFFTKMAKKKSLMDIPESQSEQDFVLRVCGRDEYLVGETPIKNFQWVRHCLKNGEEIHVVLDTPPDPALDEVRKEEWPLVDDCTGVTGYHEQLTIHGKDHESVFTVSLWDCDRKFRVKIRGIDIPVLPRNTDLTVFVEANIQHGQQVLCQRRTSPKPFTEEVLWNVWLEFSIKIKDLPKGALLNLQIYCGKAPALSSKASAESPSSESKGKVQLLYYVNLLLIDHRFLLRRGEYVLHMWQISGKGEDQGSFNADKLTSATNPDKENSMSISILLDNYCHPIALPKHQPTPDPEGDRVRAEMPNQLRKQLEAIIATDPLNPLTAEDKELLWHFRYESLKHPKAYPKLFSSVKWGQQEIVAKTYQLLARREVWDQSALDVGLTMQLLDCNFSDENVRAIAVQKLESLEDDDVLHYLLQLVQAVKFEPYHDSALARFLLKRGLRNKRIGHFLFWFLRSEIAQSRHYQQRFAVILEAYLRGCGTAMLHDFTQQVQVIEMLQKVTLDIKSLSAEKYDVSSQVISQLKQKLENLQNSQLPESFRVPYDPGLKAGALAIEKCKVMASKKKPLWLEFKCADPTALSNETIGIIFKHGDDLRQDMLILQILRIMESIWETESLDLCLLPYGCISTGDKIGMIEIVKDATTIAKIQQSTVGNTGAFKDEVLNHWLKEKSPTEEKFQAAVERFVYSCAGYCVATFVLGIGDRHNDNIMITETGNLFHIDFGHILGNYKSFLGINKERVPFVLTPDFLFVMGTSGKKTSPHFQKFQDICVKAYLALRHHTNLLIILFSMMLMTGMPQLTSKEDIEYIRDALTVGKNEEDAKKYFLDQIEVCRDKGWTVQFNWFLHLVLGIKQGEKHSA

Row | SMILES | IC50 (NCI-H727 [1]) [µM] | IC50 [2] [µM] | IC50 [3] [µM] | IC50 (PC-3 [4]) [µM] | IC50 (MDA-MB-231) [µM] | IC50 (HCT-116) [µM] | IC50 [5] [µM] | IC50 (Huh-7 [6]) [µM] | IC50 [7] [µM] | IC50 (Caco-2 [8]) [µM] | IC50 [9] [µM] | Activity (Huh-7 [10]) [%] | Activity (NCI-H727 [11]) [%] | Activity [12] [%] | Activity (PC-3 [13]) [%] | Activity (Caco-2 [14]) [%]
1 | COc1cccc(Cn2c3ccc(F)cc3c3c(C)n[nH]c(=O)c32)c1 | 2 | > 10 | > 25 | 0.4 | 0.9 | 4 | > 10 | 1.5 | > 10 | 2 | – | – | – | – | – | –
2 | Cc1n[nH]c(=O)c2[nH]c3ccc(F)cc3c12 | 2 | > 10 | 10 | 3 | 4 | 5 | 5.6 | 1.5 | > 10 | 4 | – | – | – | – | – | –
3 | Cc1n[nH]c(=O)c2c1c1cc(Br)ccc1n2Cc1ccc([N+](=O)[O-])cc1 | 1 | > 10 | 2 | 1.5 | 4 | 2 | > 10 | 1 | 6 | 2 | > 10 | – | – | – | – | –
4 | COc1ccc2[nH]c3c(=O)[nH]nc(C)c3c2c1 | 5 | > 10 | 20 | 7 | 5 | 15 | 5 | 3 | > 10 | 8 | – | – | – | – | – | –
5 | COc1ccc(Cn2c3ccc(OC)cc3c3c(C)n[nH]c(=O)c32)cc1 | – | > 10 | – | – | – | – | > 10 | – | > 10 | – | – | – | – | – | – | –
6 | COc1ccc2c(c1)c1c(C)n[nH]c(=O)c1n2Cc1ccc([N+](=O)[O-])cc1 | 2.5 | > 10 | 4 | 3 | 2 | 5 | > 10 | 3 | 2.6 | 5 | – | – | – | – | – | –
7 | COc1cccc(Cn2c3ccc(OC)cc3c3c(C)n[nH]c(=O)c32)c1 | 3 | > 10 | 1 | 2.5 | 3 | 2 | > 10 | 1 | 6.3 | 2 | – | – | – | – | – | –
8 | Oc1cccc(-c2nc(N3CCOCC3)c3oc4ncccc4c3n2)c1 [PI-103] | 3 | – | 1.5 | 1.5 | 15 | 1 | – | 1.5 | – | 0.9 | – | 40 | 30 | 30 | – | –
9 | Cc1n[nH]c(=O)c2c1c1cc(F)ccc1n2Cc1ccc(C#N)cc1 | 4 | > 10 | > 25 | 1 | 1.5 | 5 | > 10 | 3 | > 10 | 2 | – | – | – | – | – | –
10 | Cc1n[nH]c(=O)c2c1c1cc(F)ccc1n2Cc1cccc(C#N)c1 | 6 | > 10 | 8 | 4 | 12 | 6 | > 10 | 3 | 5 | 2 | – | – | – | – | – | –
11 | Cc1n[nH]c(=O)c2c1c1cc(Br)ccc1n2Cc1cccc(C#N)c1 | 4 | > 10 | 4 | 2.5 | 4 | 5 | > 10 | 2 | 0.091 | 2 | 0.295 | – | – | – | – | –
12 | Cc1n[nH]c(=O)c2[nH]c3ccc(Br)cc3c12 | 3 | – | 8 | 3 | 6 | 5 | – | 1.5 | – | 2 | – | – | – | – | – | –
13 | COc1cccc(Cn2c3ccc(Br)cc3c3c(C)n[nH]c(=O)c32)c1 | 5 | > 10 | 3 | 2 | 4 | 2 | > 10 | 2 | 1.5 | 2 | 2.2 | – | – | – | – | –
14 | COc1ccc2c(c1)c1c(C)n[nH]c(=O)c1n2Cc1cccc([N+](=O)[O-])c1 | 4 | > 10 | 2 | 2.5 | 4 | 4 | > 10 | 1.5 | 1.8 | 5 | – | – | – | 50 | 50 | 50
15 | CC[C@H](CO)Nc1nc(NCc2ccccc2)c2ncn(C(C)C)c2n1 [SELICICLIB] | 20 | – | > 25 | 10 | – | 7 | – | – | – | – | – | – | – | – | – | –
16 | Cc1n[nH]c(=O)c2c1c1cc(F)ccc1n2Cc1ccc([N+](=O)[O-])cc1 | 5 | > 10 | > 25 | 0.6 | 2 | 5 | > 10 | 5 | > 10 | 2 | – | – | – | – | – | –
17 | Cc1n[nH]c(=O)c2c1c1cc(Br)ccc1n2Cc1ccc(C#N)cc1 | 3 | > 10 | 2 | 2 | 4 | 2 | > 10 | 2 | 1.9 | 2 | > 10 | – | – | – | – | –
18 | Cc1n[nH]c(=O)c2c1c1cc(Br)ccc1n2Cc1cccc([N+](=O)[O-])c1 | 4 | > 10 | 5 | 5 | 5 | 4 | > 10 | 2 | 5.1 | 3 | 4.1 | – | – | – | – | –
19 | COc1ccc2c(c1)c1c(C)n[nH]c(=O)c1n2Cc1ccc(C#N)cc1 | 2 | > 10 | 5 | 2 | 2 | 4 | > 10 | 2 | 2.9 | 6 | – | – | – | – | 50 | –
20 | COc1ccc(Cn2c3ccc(Br)cc3c3c(C)n[nH]c(=O)c32)cc1 | 5 | > 10 | 4 | 2.5 | 5 | 4 | > 10 | 1.5 | 1.5 | 2 | 5.2 | – | – | – | – | –
21 | COc1ccc(Cn2c3ccc(F)cc3c3c(C)n[nH]c(=O)c32)cc1 | 3 | > 10 | 5 | 2.5 | 2 | 2 | > 10 | 1 | 4.2 | 2 | – | – | – | – | – | –
22 | Cc1n[nH]c(=O)c2c1c1cc(F)ccc1n2Cc1cccc([N+](=O)[O-])c1 | 6 | > 10 | > 25 | 0.7 | 0.8 | 4 | > 10 | 3 | > 10 | 2 | – | – | – | – | – | –
23 | COc1ccc2c(c1)c1c(C)n[nH]c(=O)c1n2Cc1cccc(C#N)c1 | 4 | > 10 | 5 | 2 | 3 | 5 | > 10 | 2 | 3.3 | 3 | – | – | – | – | – | –

Source: ChEMBL document CHEMBL2086312, “Synthesis and biological evaluation of new 5-benzylated 4-oxo-3,4-dihydro-5H-pyridazino[4,5-b]indoles as PI3Kα inhibitors” (Eur J Med Chem, 2012)
